# The source made the active and inactive calls. The calls are words filed in the database; no cut-off is given here.
# Legend:
# RAW264.7 [1] = assay: Inhibition of MAPK/NFkappaB in ICR mouse RAW264.7 cells assessed as reduction in LPS-induced TNFalpha production at 10 uM pretreated for 0.5 hrs followed by LPS challenge and measured after 24 hrs by ELISA relative to control; assay type: cell-based
# RAW264.7 [2] = assay: Inhibition of MAPK/NFkappaB in ICR mouse RAW264.7 cells assessed as reduction in LPS-induced IL6 production at 10 uM pretreated for 0.5 hrs followed by LPS challenge and measured after 24 hrs by ELISA relative to control; assay type: cell-based
# RAW264.7 [3] = assay: Cytotoxicity against ICR mouse RAW264.7 cells assessed as effect on cell proliferation at 10 uM after 24 hrs by MTT assay; assay type: cell-based; details: raw264.7, 24 h
# RAW264.7 [4] = assay: Inhibition of MAPK/NFkappaB in ICR mouse RAW264.7 cells assessed as reduction in LPS-induced TNF-alpha production at 10 uM pretreated for 0.5 hrs followed by LPS challenge and measured after 24 hrs by ELISA relative to piperlongumine; assay type: cell-based
# RAW264.7 [5] = assay: Inhibition of MAPK/NFkappaB in ICR mouse RAW264.7 cells assessed as reduction in LPS-induced TNF-alpha production at 10 uM pretreated for 0.5 hrs followed by LPS challenge and measured after 24 hrs by ELISA relative to curcumin; assay type: cell-based
# RAW264.7 [6] = assay: Inhibition of MAPK/NFkappaB in ICR mouse RAW264.7 cells assessed as reduction in LPS-induced IL6 production at 10 uM pretreated for 0.5 hrs followed by LPS challenge and measured after 24 hrs by ELISA relative to piperlongumine; assay type: cell-based
# [7] = tested on: peritoneal macrophages (Mus musculus); assay: Inhibition of MAPK/NFkappaB in ICR mouse peritoneal macrophages assessed as reduction in LPS-induced IL6 production at 10 uM pretreated for 0.5 hrs followed by LPS challenge and measured after 24 hrs by ELISA relative to curcumin
# RAW264.7 [8] = assay: Inhibition of MAPK/NFkappaB in ICR mouse RAW264.7 cells assessed as reduction in LPS-induced TNFalpha production pretreated for 0.5 hrs followed by LPS challenge and measured after 24 hrs by ELISA; assay type: cell-based
# [9] = Stability in pH 7.4 phosphate buffer assessed as compound decomposition measured up to 25 mins by UV-Vis spectroscopy; assay type: physicochemical; details: pH 7.4, 25 min
# Summary of the method: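 Compound stability was followed by recording UV-visible absorption spectra in phosphate buffer at pH 7.4.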
# [10] = target: MAP kinase p38 (Mus musculus) (UniProt P47811+O08911+Q9WUI1+Q9Z1B7); assay: Inhibition of LPS-induced p38 MAPK phosphorylation in ICR mouse RAW264.7 cells at 10 uM preincubated for 0.5 hrs followed by LPS challenge and measured after 30 mins by immunoblotting analysis; assay type: cell-based
# Summary of the method: (§1)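 RAW 264.7 cells were pretreated with compound for 0.5 h and then stimulated with LPS for 30 min. Lysates were resolved on 10% or 12% SDS-PAGE and transferred to nitrocellulose. Membranes were blocked in TBS (pH 7.6) with 0.05% Tween 20 and 5% milk. Blots were probed for p-p38, p38, p-ERK, ERK, IκBα and GAPDH, detected with HRP secondaries and ECL.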
# RAW264.7 [11] = assay: Inhibition of LPS-induced ERK phosphorylation in ICR mouse RAW264.7 cells at 10 uM preincubated for 0.5 hrs followed by LPS challenge and measured after 30 mins by immunoblotting analysis; assay type: cell-based; summary of the method: as §1
# RAW264.7 [12] = assay: Inhibition of NFkappaB/MAPK signaling in LPS-induced mouse RAW264.7 cells assessed as down regulation of IkappaB expression at 10 uM preincubated for 0.5 hrs followed by LPS-challenge and measured after 30 mins by immunoblotting analysis; assay type: cell-based; summary of the method: as §1
# [13] = target: Transcription factor p65 (Mus musculus) (UniProt Q04207); assay: Inhibition of LPS-induced NFkappaB p65 nuclear translocation in ICR mouse RAW264.7 cells preincubated for 0.5 hrs followed by LPS challenge and measured after 40 mins by DAPI staining-based immunofluorescence microscopic analysis; assay type: cell-based
# Summary of the method: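 RAW 264.7 cells were pretreated with compound for 0.5 h, then given LPS for 40 min (methods) or 45 min (legend). Cells were fixed with 4% paraformaldehyde and permeabilized in methanol. Anti-p65 (1:200) was applied overnight at 4 °C, then PE-conjugated secondary (1:200) for 2 h. Nuclei were stained with DAPI and cells viewed by fluorescence microscopy.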
# RAW264.7 [14] = assay: Inhibition of MAPK/NFkappaB in ICR mouse RAW264.7 cells assessed as reduction in LPS-induced IL6 production pretreated for 0.5 hrs followed by LPS challenge and measured after 24 hrs by ELISA; assay type: cell-based
# Chain of Transcription factor p65 (Mus musculus) (Q04207 whole entry): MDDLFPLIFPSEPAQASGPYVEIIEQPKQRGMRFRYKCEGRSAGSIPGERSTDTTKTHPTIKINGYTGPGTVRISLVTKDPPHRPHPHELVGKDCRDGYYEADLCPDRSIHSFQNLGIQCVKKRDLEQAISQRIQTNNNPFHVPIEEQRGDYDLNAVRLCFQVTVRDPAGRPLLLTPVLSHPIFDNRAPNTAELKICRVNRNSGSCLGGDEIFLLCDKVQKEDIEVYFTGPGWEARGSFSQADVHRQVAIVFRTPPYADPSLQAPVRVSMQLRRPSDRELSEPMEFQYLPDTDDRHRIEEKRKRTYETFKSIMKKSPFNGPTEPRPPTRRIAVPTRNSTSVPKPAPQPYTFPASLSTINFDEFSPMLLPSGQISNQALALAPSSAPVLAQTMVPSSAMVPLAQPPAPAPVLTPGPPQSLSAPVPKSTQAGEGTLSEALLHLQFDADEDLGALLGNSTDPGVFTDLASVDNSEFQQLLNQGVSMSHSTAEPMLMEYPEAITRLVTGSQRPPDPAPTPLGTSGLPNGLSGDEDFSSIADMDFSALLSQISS
Structure (SMILES),inhibition (RAW264.7 [1]),inhibition (RAW264.7 [2]),Activity (RAW264.7 [3]),also measured
COc1cc(OC)c(OC)cc1/C=C/C(=O)N1CCC/C(=C\c2cc(OC)c(OC)c(OC)c2)C1=O,39.6 to 99.5%,39.6 to 99.5%,Non-Toxic,–
COc1cc(/C=C2\CCCN(C(=O)/C=C/c3ccc(F)cc3)C2=O)cc(OC)c1OC,–,–,Non-Toxic,inhibition (RAW264.7 [4]): < 85.3%; inhibition (RAW264.7 [5]): < 85.3%; inhibition (RAW264.7 [6]): < 85.3%; inhibition [7]: < 85.3%
COc1cc(/C=C2\CCCN(C(=O)/C=C/c3c(Cl)cccc3Cl)C2=O)cc(OC)c1OC,39.6 to 99.5%,39.6 to 99.5%,Non-Toxic,–
COc1cc(/C=C/C(=O)N2CCC=CC2=O)cc(OC)c1OC [PIPLARTINE],Active,Active,Non-Toxic,–
COc1cc(/C=C2\CCCN(C(=O)/C=C/c3ccc(Br)cc3)C2=O)cc(OC)c1OC,–,–,Non-Toxic,inhibition (RAW264.7 [4]): < 85.3%; inhibition (RAW264.7 [5]): < 85.3%; inhibition (RAW264.7 [6]): < 85.3%; inhibition [7]: < 85.3%
COc1cccc(/C=C/C(=O)N2CCC/C(=C\c3cc(OC)c(OC)c(OC)c3)C2=O)c1OC,inactive,inactive,Non-Toxic,–
COc1cc(/C=C2\CCCN(C(=O)/C=C/c3ccc(Cl)cc3Cl)C2=O)cc(OC)c1OC,38.5 to 53.4%,46.8 to 68.2%,Non-Toxic,–
COc1ccc(/C=C/C(=O)N2CCC/C(=C\c3cc(OC)c(OC)c(OC)c3)C2=O)c(OC)c1,39.6 to 99.5%,39.6 to 99.5%,Non-Toxic,–
COc1ccc(/C=C/C(=O)N2CCC/C(=C\c3cc(OC)c(OC)c(OC)c3)C2=O)c(F)c1,39.6 to 99.5%,39.6 to 99.5%,Non-Toxic,–
COc1ccc(F)c(/C=C/C(=O)N2CCC/C(=C\c3cc(OC)c(OC)c(OC)c3)C2=O)c1,38.5 to 53.4%,46.8 to 68.2%,Non-Toxic,–
COc1cc(/C=C2\CCCN(C(=O)/C=C/c3ccccc3Cl)C2=O)cc(OC)c1OC,–,–,Non-Toxic,inhibition (RAW264.7 [4]): < 85.3%; inhibition (RAW264.7 [5]): < 85.3%; inhibition (RAW264.7 [6]): < 85.3%; inhibition [7]: < 85.3%
COc1cc(/C=C2\CCCN(C(=O)/C=C/c3ccc([N+](=O)[O-])cc3)C2=O)cc(OC)c1OC,38.6%,94.1%,Non-Toxic,–
COc1cc(/C=C2\CCCN(C(=O)/C=C/c3c(F)cccc3Cl)C2=O)cc(OC)c1OC,38.5 to 53.4%,46.8 to 68.2%,Non-Toxic,–
COc1cc(/C=C2\CCCN(C(=O)/C=C/c3ccc(F)c(F)c3)C2=O)cc(OC)c1OC,39.6 to 99.5%,39.6 to 99.5%,Non-Toxic,–
COc1cc(/C=C2\CCCN(C(=O)/C=C/c3cccc(F)c3)C2=O)cc(OC)c1OC,–,–,Non-Toxic,inhibition (RAW264.7 [4]): < 85.3%; inhibition (RAW264.7 [5]): < 85.3%; inhibition (RAW264.7 [6]): < 85.3%; inhibition [7]: < 85.3%
COc1cc(/C=C2\CCCN(C(=O)/C=C/c3ccccc3C(F)(F)F)C2=O)cc(OC)c1OC,–,–,Non-Toxic,inhibition (RAW264.7 [4]): < 85.3%; inhibition (RAW264.7 [5]): < 85.3%; inhibition (RAW264.7 [6]): < 85.3%; inhibition [7]: < 85.3%
COc1cc(/C=C/C(=O)CC(=O)/C=C/c2ccc(O)c(OC)c2)ccc1O [CURCUMIN],Active,Active,Non-Toxic,inhibition (RAW264.7 [8]): Active; Stability [9]: Unstable; inhibition [10]: Active; inhibition (RAW264.7 [11]): Active; inhibition (RAW264.7 [12]): Active; inhibition [13]: Active; inhibition (RAW264.7 [14]): Active
COc1cc(/C=C2\CCCN(C(=O)/C=C/c3cc(F)ccc3F)C2=O)cc(OC)c1OC,38.5 to 53.4%,46.8 to 68.2%,Non-Toxic,–
COc1cc(/C=C2\CCCN(C(=O)/C=C/c3cccc(Br)c3)C2=O)cc(OC)c1OC,–,–,Non-Toxic,inhibition (RAW264.7 [4]): < 85.3%; inhibition (RAW264.7 [5]): < 85.3%; inhibition (RAW264.7 [6]): < 85.3%; inhibition [7]: < 85.3%
COc1cc(/C=C2\CCCN(C(=O)/C=C/c3ccccc3OC(C)=O)C2=O)cc(OC)c1OC,39.6 to 99.5%,39.6 to 99.5%,Non-Toxic,–
COc1cc(/C=C/C(=O)N2CCC/C(=C\c3cc(OC)c(OC)c(OC)c3)C2=O)cc(OC)c1OC,39.6 to 99.5%,39.6 to 99.5%,Non-Toxic,–
COc1cc(/C=C2\CCCN(C(=O)/C=C/c3ccc(F)cc3Cl)C2=O)cc(OC)c1OC,38.5 to 53.4%,46.8 to 68.2%,Non-Toxic,–
COc1ccccc1/C=C/C(=O)N1CCC/C(=C\c2cc(OC)c(OC)c(OC)c2)C1=O,39.6 to 99.5%,39.6 to 99.5%,Non-Toxic,–
COc1cc(/C=C2\CCCN(C(=O)/C=C/c3ccc(OC(C)=O)cc3)C2=O)cc(OC)c1OC,39.6 to 99.5%,39.6 to 99.5%,Non-Toxic,–
COc1cccc(/C=C/C(=O)N2CCC/C(=C\c3cc(OC)c(OC)c(OC)c3)C2=O)c1,39.6 to 99.5%,39.6 to 99.5%,Non-Toxic,–
COc1cc(/C=C2\CCCN(C(=O)/C=C/c3ccccc3F)C2=O)cc(OC)c1OC,–,–,Non-Toxic,inhibition (RAW264.7 [4]): < 85.3%; inhibition (RAW264.7 [5]): < 85.3%; inhibition (RAW264.7 [6]): < 85.3%; inhibition [7]: < 85.3%
COc1cc(/C=C2\CCCN(C(=O)/C=C/c3cc(C)ccc3C)C2=O)cc(OC)c1OC,39.6 to 99.5%,39.6 to 99.5%,Non-Toxic,–
COc1cc(/C=C2\CCCN(C(=O)/C=C/c3ccccc3O)C2=O)cc(OC)c1OC,39.6 to 99.5%,39.6 to 99.5%,Non-Toxic,–
COc1ccc(/C=C/C(=O)N2CCC/C(=C\c3cc(OC)c(OC)c(OC)c3)C2=O)cc1OC(C)=O,39.6 to 99.5%,39.6 to 99.5%,Non-Toxic,–
